Assays:
DU-145 = assay: Cytotoxicity against human DU145 cells after 48 hrs by SRB assay; format: functional, cell-based; settings: Homo sapiens, DU-145, 48 h; for CC50: read-out: LC50 (the source's name)
Procedure, shortened: (§1)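 Cells grown in RPMI 1640 with 10% FBS and penicillin/streptomycin at 37 °C and 5% CO₂, trypsinized, then seeded at 5 × 10³/well. After 18 h drug-free attachment, samples in DMSO/EtOH/PBS (0.5:0.5:99) were added for 48 h continuous exposure. Cells were fixed with cold TCA (1 h, 4 °C) and stained with SRB (10 min). Tris-solubilized stain read at 490 nm. Triplicate wells, mean ± SD; GI₅₀ derived.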

LNCaP = assay: Cytotoxicity against human LNcaP cells after 48 hrs by SRB assay; format: functional; settings: for CC50: read-out: LC50 (the source's name); procedure, shortened: as §1
[1] = Cytotoxicity against human IGROV cells after 48 hrs by SRB assay; format: functional; settings: for CC50: read-out: LC50 (the source's name); procedure, shortened: as §1
[2] = Cytotoxicity against human IGROV-ET cells after 48 hrs by SRB assay; format: functional; settings: for CC50: read-out: LC50 (the source's name); procedure, shortened: as §1
SK-BR-3 = assay: Cytotoxicity against human SKBR3 cells after 48 hrs by SRB assay; format: functional; settings: SK-BR-3, 48 h; for GI50: read-out: GI50; for CC50: read-out: LC50 (the source's name); procedure, shortened: as §1
SK-MEL-28 = assay: Cytotoxicity against human SK-MEL-28 cells after 48 hrs by SRB assay; format: functional, cell-based; settings: Homo sapiens, SK-MEL-28, 48 h; for CC50: read-out: LC50 (the source's name); procedure, shortened: as §1
A549 = assay: Cytotoxicity against human A549 cells after 48 hrs by SRB assay; format: functional, cell-based; settings: Homo sapiens, A549, 48 h; procedure, shortened: as §1
K562 = assay: Cytotoxicity against human K562 cells after 48 hrs by SRB assay; format: functional; settings: K562, 48 h; for CC50: read-out: LC50 (the source's name); procedure, shortened: as §1
PANC-1 = assay: Cytotoxicity against human PANC1 cells after 48 hrs by SRB assay; format: functional; settings: PANC-1, 48 h; for CC50: read-out: LC50 (the source's name); procedure, shortened: as §1
HT-29 = assay: Cytotoxicity against human HT29 cells after 48 hrs by SRB assay; format: functional, cell-based; settings: Homo sapiens, HT-29, 48 h; for CC50: read-out: LC50 (the source's name); procedure, shortened: as §1
LoVo [3] = assay: Cytotoxicity against human LoVo cells after 48 hrs by SRB assay; format: functional; settings: for CC50: read-out: LC50 (the source's name)
LoVo [4] = assay: Cytotoxicity against human doxorubicin resistant LoVo cells after 48 hrs by SRB assay; format: functional; settings: for CC50: read-out: LC50 (the source's name); procedure, shortened: as §1
HeLa = assay: Cytotoxicity against human HeLa cells after 48 hrs by SRB assay; format: functional; settings: for CC50: read-out: LC50 (the source's name); procedure, shortened: as §1
[5] = Cytotoxicity against human HeLa-APL cells after 48 hrs by SRB assay; format: functional; procedure, shortened: as §1

Question: Which GI50 (DU-145) does the source give for `C/C=C1\NC(=O)[C@H](Cc2ccccc2)NC(=O)[C@@H](C(C)C)NC(=O)[C@@H]([C@H](C)CC)NC(=O)[C@H](NC(=O)[C@H](NC(=O)[C@H](CCCNC(=O)CCOCCOCCN)NC(=O)[C@H]2CCCN2C(=O)[C@H](NC(=O)[C@@H](NC(=O)[C@@H](NC(=O)[C@H](NC(=O)CCCC(C)C)C(C)C)[C@@H](C)O)C(C)C)C(C)C)[C@H](C)CC)[C@H](C)OC(=O)[C@H](C(C)C)NC1=O` here?
Answer: 0.852 µM

Question: What about the GI50 (DU-145; read-out: GI50) of the same compound?
Answer: 0.738 µM

Question: What about the CC50 (DU-145) of the same compound?
Answer: 0.982 µM

Question: And the CC50 (LNCaP)?
Answer: 0.866 µM

Question: And the GI50 [1]?
Answer: 0.134 µM

Question: What about the GI50 ([1]; read-out: GI50) of the same compound?
Answer: 0.176 µM

Question: And the CC50 [1]?
Answer: 0.262 µM

Question: What about the GI50 [2] of the same compound?
Answer: 0.287 µM

Question: What about the GI50 ([2]; read-out: GI50) of the same compound?
Answer: 0.195 µM

Question: What about the CC50 [2] of the same compound?
Answer: 0.51 µM

Question: What about the TGI (SK-BR-3) of the same compound?
Answer: 0.235 µM

Question: And the GI50 (SK-BR-3)?
Answer: 0.248 µM

Question: What about the CC50 (SK-BR-3) of the same compound?
Answer: 0.111 µM

Question: And the GI50 (SK-MEL-28)?
Answer: 0.956 µM

Question: And the GI50 (SK-MEL-28; read-out: GI50)?
Answer: 0.952 µM

Question: And the CC50 (SK-MEL-28)?
Answer: 0.954 µM

Question: What about the GI50 (A549) of the same compound?
Answer: 0.595 µM

Question: And the LC50 (A549)?
Answer: 0.35 µM

Question: And the GI50 (A549; read-out: GI50)?
Answer: 4.92 µM

Question: And the CC50 (K562)?
Answer: 0.159 µM

Question: And the GI50 (PANC-1)?
Answer: 1.25 µM

Question: And the TGI (PANC-1)?
Answer: 1.06 µM

Question: And the CC50 (PANC-1)?
Answer: 1.6 µM

Question: And the CC50 (HT-29)?
Answer: 0.39 µM

Question: And the CC50 (LoVo [3])?
Answer: 0.301 µM

Question: And the CC50 (LoVo [4])?
Answer: 0.0295 µM

Question: And the GI50 (HeLa)?
Answer: 0.711 µM

Question: And the TGI (HeLa)?
Answer: 0.942 µM

Question: What about the CC50 (HeLa) of the same compound?
Answer: 0.944 µM

Question: And the GI50 [5]?
Answer: 0.515 µM

Question: And the LC50 (concentration giving 50% net cell kill) [5]?
Answer: 0.852 µM

Question: And the TGI [5]?
Answer: 0.658 µM

Question: For `C/C=C1\NC(=O)[C@H](Cc2ccccc2)NC(=O)[C@@H](C(C)C)NC(=O)[C@@H]([C@H](C)CC)NC(=O)[C@H](NC(=O)[C@H](NC(=O)[C@H](CCCN)NC(=O)[C@H]2CCCN2C(=O)[C@H](NC(=O)[C@H](CCC(=O)O)NC(=O)[C@@H](NC(=O)[C@H](NC(=O)CCCC(C)C)C(C)C)[C@@H](C)O)C(C)C)[C@H](C)CC)[C@H](C)OC(=O)[C@H](C(C)C)NC1=O`, which CC50 (DU-145) is on record?
Answer: 1.66 µM

Question: What about the CC50 (LNCaP) of the same compound?
Answer: 1.37 µM

Question: What about the CC50 [1] of the same compound?
Answer: 0.842 µM

Question: And the CC50 [2]?
Answer: 0.632 µM

Question: What about the CC50 (SK-BR-3) of the same compound?
Answer: 1.04 µM

Question: And the CC50 (SK-MEL-28)?
Answer: 1.82 µM

Question: What about the LC50 (A549) of the same compound?
Answer: 1.79 µM

Question: What about the CC50 (K562) of the same compound?
Answer: 1.89 µM

Question: And the CC50 (PANC-1)?
Answer: 2.27 µM

Question: And the CC50 (HT-29)?
Answer: 2.33 µM

Question: And the CC50 (LoVo [3])?
Answer: 3.86 µM

Question: What about the CC50 (LoVo [4]) of the same compound?
Answer: 3.67 µM

Question: And the CC50 (HeLa)?
Answer: 1.35 µM

Question: What about the LC50 (concentration giving 50% net cell kill) [5] of the same compound?
Answer: 1.42 µM

Question: For `C/C=C1\NC(=O)[C@H](Cc2ccccc2)NC(=O)[C@@H](C(C)C)NC(=O)[C@@H]([C@H](C)CC)NC(=O)[C@H](NC(=O)[C@H](NC(=O)[C@H](CCCN)NC(=O)[C@H]2CCCN2C(=O)[C@H](NC(=O)[C@@H](NC(=O)[C@@H](NC(=O)[C@H](NC(=O)CCCCCCC)C(C)C)[C@@H](C)O)C(C)C)C(C)C)[C@H](C)CC)[C@H](C)OC(=O)[C@H](C(C)C)NC1=O`, which GI50 (DU-145) is on record?
Answer: 0.666 µM

Question: And the GI50 (DU-145; read-out: GI50)?
Answer: 0.578 µM

Question: And the CC50 (DU-145)?
Answer: 0.758 µM

Question: What about the GI50 (LNCaP) of the same compound?
Answer: 0.779 µM

Question: What about the TGI (LNCaP) of the same compound?
Answer: 0.837 µM

Question: What about the CC50 (LNCaP) of the same compound?
Answer: 0.889 µM

Question: What about the GI50 [1] of the same compound?
Answer: 0.58 µM

Question: What about the GI50 ([1]; read-out: GI50) of the same compound?
Answer: 0.684 µM

Question: What about the CC50 [1] of the same compound?
Answer: 0.509 µM

Question: What about the GI50 [2] of the same compound?
Answer: 0.513 µM

Question: And the GI50 ([2]; read-out: GI50)?
Answer: 0.529 µM

Question: What about the CC50 [2] of the same compound?
Answer: 0.393 µM

Question: What about the TGI (SK-BR-3) of the same compound?
Answer: 0.359 µM

Question: And the GI50 (SK-BR-3)?
Answer: 0.343 µM

Question: What about the CC50 (SK-BR-3) of the same compound?
Answer: 0.374 µM

Question: And the GI50 (SK-MEL-28)?
Answer: 0.949 µM

Question: And the GI50 (SK-MEL-28; read-out: GI50)?
Answer: 0.933 µM

Question: What about the CC50 (SK-MEL-28) of the same compound?
Answer: 0.966 µM

Question: And the LC50 (A549)?
Answer: 1.2 µM

Question: What about the TGI (A549) of the same compound?
Answer: 1.13 µM

Question: What about the GI50 (A549; read-out: GI50) of the same compound?
Answer: 1.05 µM

Question: What about the GI50 (K562) of the same compound?
Answer: 1 µM

Question: And the TGI (K562)?
Answer: 1.23 µM

Question: What about the CC50 (K562) of the same compound?
Answer: 1.5 µM

Question: What about the GI50 (PANC-1) of the same compound?
Answer: 2.83 µM

Question: What about the TGI (PANC-1) of the same compound?
Answer: 4.21 µM

Question: And the CC50 (PANC-1)?
Answer: 2.29 µM

Question: And the GI50 (HT-29)?
Answer: 0.578 µM

Question: And the TGI (HT-29)?
Answer: 0.587 µM

Question: What about the CC50 (HT-29) of the same compound?
Answer: 0.917 µM

Question: And the GI50 (LoVo [3])?
Answer: 0.321 µM

Question: What about the TGI (LoVo [3]) of the same compound?
Answer: 0.396 µM

Question: And the CC50 (LoVo [3])?
Answer: 0.443 µM

Question: What about the GI50 (LoVo [4]) of the same compound?
Answer: 0.299 µM

Question: And the TGI (LoVo [4])?
Answer: 0.289 µM

Question: What about the CC50 (LoVo [4]) of the same compound?
Answer: 0.278 µM

Question: And the GI50 (HeLa)?
Answer: 0.946 µM

Question: What about the TGI (HeLa) of the same compound?
Answer: 1.01 µM

Question: What about the CC50 (HeLa) of the same compound?
Answer: 1.08 µM

Question: What about the GI50 [5] of the same compound?
Answer: 0.527 µM

Question: And the LC50 (concentration giving 50% net cell kill) [5]?
Answer: 1.22 µM

Question: What about the TGI [5] of the same compound?
Answer: 0.808 µM

— ChEMBL document CHEMBL1156597, “Structure-activity relationship of kahalalide F synthetic analogues” (J Med Chem, 2008)
